In brackets after ≈: the same amount, converted by molar mass.
Columns and labels:
Format in all cases: functional
[1] = tested on: Mycobacterium tuberculosis; test: Antimycobacterial activity against Mycobacterium tuberculosis H37Rv CNCTC My 331/88 after 14 days; conditions: H37Rv CNCTC My 331/88, 336 h
Procedure, shortened: (§1)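 M. tuberculosis strains (H37Rv and clinical MDR/XDR isolates) tested by microdilution in Šula's semisynthetic medium. Compounds were dissolved in DMSO and tested at 32 to 0.03 µM in twofold steps. Inoculum was a 1.0 McFarland suspension diluted 10-3. Plates were incubated at 37 °C and read at 14 and 21 days.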

[2] = tested on: Mycobacterium tuberculosis; test: Antimycobacterial activity against Mycobacterium tuberculosis H37Rv CNCTC My 331/88 after 21 days; conditions: H37Rv CNCTC My 331/88, 504 h; procedure, shortened: as §1
[3] = tested on: Mycobacterium avium; test: Antimycobacterial activity against Mycobacterium avium CNCTC My 330/88 after 14 days; conditions: CNCTC My 330/88, 336 h
Procedure, shortened: (§2)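 M. avium was tested by microdilution in Šula's semisynthetic medium, with compounds dissolved in DMSO and serially diluted from 1000 down to 1. Inoculum was a 1.0 McFarland suspension diluted 10-5. Plates were incubated at 37 °C and read at 14 and 21 days. […] Isoniazid and rifampicin served as standards.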

[4] = tested on: Mycobacterium avium; test: Antimycobacterial activity against Mycobacterium avium CNCTC My 330/88 after 21 days; conditions: CNCTC My 330/88, 504 h; procedure, shortened: as §2
[5] = tested on: Mycobacterium kansasii; test: Antimycobacterial activity against Mycobacterium kansasii CNCTC My 235/80 after 7 days; conditions: CNCTC My 235/80, 168 h
Procedure, shortened: (§3)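 Microdilution in Šula's semisynthetic medium; compounds in DMSO at 32–0.03 µM. Inoculum from 1.0 McFarland suspension diluted 10-4. […] Isoniazid and rifampicin as reference drugs.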

[6] = tested on: Mycobacterium kansasii; test: Antimycobacterial activity against Mycobacterium kansasii CNCTC My 235/80 after 14 days; conditions: CNCTC My 235/80, 336 h; procedure, shortened: as §3
[7] = tested on: Mycobacterium kansasii; test: Antimycobacterial activity against Mycobacterium kansasii CNCTC My 235/80 after 21 days; conditions: CNCTC My 235/80, 504 h; procedure, shortened: as §3
[8] = tested on: Mycobacterium kansasii; test: Antimycobacterial activity against Mycobacterium kansasii 6509/96 after 7 days; conditions: 6509/96, 168 h; procedure, shortened: as §3
[9] = tested on: Mycobacterium kansasii; test: Antimycobacterial activity against Mycobacterium kansasii 6509/96 after 14 days; conditions: 6509/96, 336 h; procedure, shortened: as §3
[10] = tested on: Mycobacterium kansasii; test: Antimycobacterial activity against Mycobacterium kansasii 6509/96 after 21 days; conditions: 6509/96, 504 h; procedure, shortened: as §3

O=[N+]([O-])c1cc(-c2nnc(SCc3ccc(Br)cc3)n2Cc2ccccc2)cc(C(F)(F)F)c1
MIC99 [1]: 1 µM (≈ 0.549 µg/mL)
MIC99 [2]: 1 µM (≈ 0.549 µg/mL)
MIC99 [3]: 250 µM (≈ 137 µg/mL)
MIC99 [4]: 250 µM (≈ 137 µg/mL)
MIC99 [5]: 0.5 µM (≈ 0.275 µg/mL)
MIC99 [6]: 1 µM (≈ 0.549 µg/mL)
MIC99 [7]: 1 µM (≈ 0.549 µg/mL)
MIC99 [8]: 0.5 µM (≈ 0.275 µg/mL)
MIC99 [9]: 1 µM (≈ 0.549 µg/mL)
MIC99 [10]: 2 µM (≈ 1.1 µg/mL)

Cc1ccc(-c2nnc(SCc3cc([N+](=O)[O-])cc([N+](=O)[O-])c3)n2Cc2ccccc2)cc1
MIC99 [1]: 4 µM (≈ 1.85 µg/mL)
MIC99 [2]: 4 µM (≈ 1.85 µg/mL)
MIC99 [3]: 250 µM (≈ 115 µg/mL)
MIC99 [4]: 250 µM (≈ 115 µg/mL)
MIC99 [5]: 4 µM (≈ 1.85 µg/mL)
MIC99 [6]: 4 µM (≈ 1.85 µg/mL)
MIC99 [7]: 4 µM (≈ 1.85 µg/mL)
MIC99 [8]: 4 µM (≈ 1.85 µg/mL)
MIC99 [9]: 4 µM (≈ 1.85 µg/mL)
MIC99 [10]: 4 µM (≈ 1.85 µg/mL)

CCCCCCCCSc1nnc(-c2cc([N+](=O)[O-])cc(C(F)(F)F)c2)n1Cc1ccccc1
MIC99 [1]: 2 µM (≈ 0.985 µg/mL)
MIC99 [2]: 2 µM (≈ 0.985 µg/mL)
MIC99 [3]: 250 µM (≈ 123 µg/mL)
MIC99 [4]: 250 µM (≈ 123 µg/mL)
MIC99 [5]: 1 µM (≈ 0.493 µg/mL)
MIC99 [6]: 2 µM (≈ 0.985 µg/mL)
MIC99 [7]: 2 µM (≈ 0.985 µg/mL)

Cn1c(SCc2cc([N+](=O)[O-])cc([N+](=O)[O-])c2)nnc1-c1ccccc1
MIC99 [1]: 4 µM (≈ 1.49 µg/mL)
MIC99 [2]: 4 µM (≈ 1.49 µg/mL)
MIC99 [3]: 125 µM (≈ 46.4 µg/mL)
MIC99 [4]: 250 µM (≈ 92.8 µg/mL)
MIC99 [5]: 4 µM (≈ 1.49 µg/mL)
MIC99 [6]: 8 µM (≈ 2.97 µg/mL)
MIC99 [7]: 16 µM (≈ 5.94 µg/mL)
MIC99 [8]: 4 µM (≈ 1.49 µg/mL)
MIC99 [9]: 8 µM (≈ 2.97 µg/mL)
MIC99 [10]: 16 µM (≈ 5.94 µg/mL)

COc1ccc(CSc2nnc(-c3ccccc3)n2Cc2cc([N+](=O)[O-])cc([N+](=O)[O-])c2)cc1
MIC99 [1]: 16 µM (≈ 7.64 µg/mL)
MIC99 [2]: 16 µM (≈ 7.64 µg/mL)
MIC99 [3]: 250 µM (≈ 119 µg/mL)
MIC99 [4]: 250 µM (≈ 119 µg/mL)
MIC99 [5]: > 32 µM
MIC99 [6]: > 32 µM
MIC99 [8]: > 32 µM
MIC99 [9]: > 32 µM

O=[N+]([O-])c1ccc(-c2nnc(SCc3cc([N+](=O)[O-])cc([N+](=O)[O-])c3)n2Cc2ccccc2)cc1
MIC99 [1]: 4 µM (≈ 1.97 µg/mL)
MIC99 [2]: 4 µM (≈ 1.97 µg/mL)
MIC99 [3]: 250 µM (≈ 123 µg/mL)
MIC99 [4]: 250 µM (≈ 123 µg/mL)
MIC99 [5]: 2 µM (≈ 0.985 µg/mL)
MIC99 [6]: 4 µM (≈ 1.97 µg/mL)
MIC99 [7]: 4 µM (≈ 1.97 µg/mL)
MIC99 [8]: 2 µM (≈ 0.985 µg/mL)
MIC99 [9]: 4 µM (≈ 1.97 µg/mL)
MIC99 [10]: 8 µM (≈ 3.94 µg/mL)

O=[N+]([O-])c1cc(CSc2nnc(-c3ccccc3)[nH]2)cc([N+](=O)[O-])c1
MIC99 [1]: 2 µM (≈ 0.715 µg/mL)
MIC99 [2]: 4 µM (≈ 1.43 µg/mL)
MIC99 [3]: 62 µM (≈ 22.2 µg/mL)
MIC99 [4]: 125 µM (≈ 44.7 µg/mL)
MIC99 [5]: 4 µM (≈ 1.43 µg/mL)
MIC99 [6]: 8 µM (≈ 2.86 µg/mL)
MIC99 [7]: 8 µM (≈ 2.86 µg/mL)
MIC99 [8]: 4 µM (≈ 1.43 µg/mL)
MIC99 [9]: 8 µM (≈ 2.86 µg/mL)
MIC99 [10]: 16 µM (≈ 5.72 µg/mL)

CCn1c(SCc2cc([N+](=O)[O-])cc([N+](=O)[O-])c2)nnc1-c1ccccc1
MIC99 [1]: 2 µM (≈ 0.771 µg/mL)
MIC99 [2]: 4 µM (≈ 1.54 µg/mL)
MIC99 [3]: 250 µM (≈ 96.4 µg/mL)
MIC99 [4]: 250 µM (≈ 96.4 µg/mL)
MIC99 [5]: 2 µM (≈ 0.771 µg/mL)
MIC99 [6]: 2 µM (≈ 0.771 µg/mL)
MIC99 [7]: 4 µM (≈ 1.54 µg/mL)
MIC99 [8]: 2 µM (≈ 0.771 µg/mL)
MIC99 [9]: 4 µM (≈ 1.54 µg/mL)
MIC99 [10]: 4 µM (≈ 1.54 µg/mL)

O=C(NNC(=S)NCc1ccc(Cl)cc1Cl)c1cc([N+](=O)[O-])cc([N+](=O)[O-])c1
MIC99 [1]: 8 µM (≈ 3.55 µg/mL)
MIC99 [2]: 8 µM (≈ 3.55 µg/mL)
MIC99 [3]: 16 µM (≈ 7.11 µg/mL)
MIC99 [4]: 32 µM (≈ 14.2 µg/mL)
MIC99 [5]: 16 µM (≈ 7.11 µg/mL)
MIC99 [6]: 16 µM (≈ 7.11 µg/mL)
MIC99 [7]: 16 µM (≈ 7.11 µg/mL)
MIC99 [8]: 16 µM (≈ 7.11 µg/mL)
MIC99 [9]: 16 µM (≈ 7.11 µg/mL)
MIC99 [10]: 16 µM (≈ 7.11 µg/mL)

O=[N+]([O-])c1cc(CSc2nnc(-c3ccc(Cl)c(Cl)c3)n2Cc2ccccc2)cc([N+](=O)[O-])c1
MIC99 [1]: 2 µM (≈ 1.03 µg/mL)
MIC99 [2]: 2 µM (≈ 1.03 µg/mL)
MIC99 [3]: 250 µM (≈ 129 µg/mL)
MIC99 [4]: 250 µM (≈ 129 µg/mL)
MIC99 [5]: 1 µM (≈ 0.516 µg/mL)
MIC99 [6]: 2 µM (≈ 1.03 µg/mL)
MIC99 [7]: 2 µM (≈ 1.03 µg/mL)
MIC99 [8]: 2 µM (≈ 1.03 µg/mL)
MIC99 [9]: 4 µM (≈ 2.07 µg/mL)
MIC99 [10]: 4 µM (≈ 2.07 µg/mL)

Reference: ChEMBL document CHEMBL4373711, “Development of 3,5-Dinitrophenyl-Containing 1,2,4-Triazoles and Their Trifluoromethyl Analogues as Highly Efficient Antitubercular Agents Inhibiting Decaprenylphosphoryl-β-d-ribofuranose 2'-Oxidase” (J Med Chem, 2019)
